Measured values from ChEMBL document CHEMBL1143969, “Synthesis and pharmacological evaluation of bicyclic SNC80 analogues with separated benzhydryl moiety” (Bioorg Med Chem, 2008).

Key:
[1] = target: T1, Delta-type opioid receptor (Homo sapiens, UniProt P41143); test: Displacement of [3H]deltorphine 2 from human delta opioid receptor expressed in CHOK1 cells at 10 uM; format: cell-based; conditions: CHO-K1
Outline: (§1)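 Membranes diluted 1:87 in 50 mmol/L Tris-HCl, 5 mmol/L MgCl2, pH 7.4; radioligand solution 10 nmol/L (stock), 0.5% DMSO. Incubated 120 min at rt, filtered through PEI-soaked GF/B filters, washed three times with cold buffer, dried 1 h at 55 °C, scintillation counted. Naloxone defines non-specific binding. Ki determined where inhibition at 10 µM exceeded 50%.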

[2] = target: T2, Mu-type opioid receptor (Homo sapiens, UniProt P35372); test: Displacement of [3H]naloxone from human mu opioid receptor expressed in CHOK1 cells at 10 uM; format: cell-based; conditions: CHO-K1
Outline: (§2)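 Membranes in Tris-HCl pH 7.4 + 0.06% BSA, premixed with wheatgerm agglutinin SPA beads; radioligand solution 10 nmol/L (stock), ~25% DMSO in added solutions. Incubated 150 min at rt, centrifuged 20 min at 500 rpm, counted by scintillation proximity. Naloxone defines non-specific binding. Ki determined where inhibition at 10 µM exceeded 50%.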

[3] = target: T3, Kappa-type opioid receptor (Homo sapiens, UniProt P41145); test: Displacement of [3H]C1-977 from human kappa opioid receptor expressed in HEK293 cells at 10 uM; format: cell-based
Outline: (§3)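 SPA format as for mu: membranes diluted 1:34 in 50 mmol/L Tris-HCl, 0.05% NaN3, pH 7.4, mixed with wheatgerm agglutinin SPA beads; 150 min at rt, centrifugation, scintillation counting. Ki determined where inhibition at 10 µM exceeded 50%.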

[4] = target: Nociceptin receptor (Homo sapiens) (UniProt P41146); test: Displacement of [3H]nociceptin from human ORL1 receptor expressed in HEK293 cells at 10 uM; format: cell-based
[5] = target: T2, Mu-type opioid receptor; test: Displacement of [3H]naloxone from human mu opioid receptor expressed in CHOK1 cells; format: cell-based, CHO-K1; outline: as §2
[6] = target: T3, Kappa-type opioid receptor; test: Displacement of [3H]C1-977 from human kappa opioid receptor expressed in HEK293 cells; format: cell-based; outline: as §3
[7] = target: T1, Delta-type opioid receptor; test: Displacement of [3H]deltorphine 2 from human delta opioid receptor expressed in CHOK1 cells; format: cell-based, CHO-K1
Outline: as §1, with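 “binding.” for “binding. Ki determined where inhibition at 10 µM exceeded 50%.”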

T2 sequence (P35372 whole entry): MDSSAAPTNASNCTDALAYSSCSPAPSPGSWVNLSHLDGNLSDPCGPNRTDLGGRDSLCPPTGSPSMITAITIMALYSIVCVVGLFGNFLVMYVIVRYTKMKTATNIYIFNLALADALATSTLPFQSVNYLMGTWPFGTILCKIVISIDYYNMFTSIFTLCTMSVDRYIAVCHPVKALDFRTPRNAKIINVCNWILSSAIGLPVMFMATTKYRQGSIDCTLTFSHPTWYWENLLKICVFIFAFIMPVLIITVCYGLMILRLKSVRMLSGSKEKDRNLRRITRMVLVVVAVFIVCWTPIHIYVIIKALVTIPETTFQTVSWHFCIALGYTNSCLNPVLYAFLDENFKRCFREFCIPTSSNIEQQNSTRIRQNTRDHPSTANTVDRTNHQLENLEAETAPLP
T3 sequence (P41145 whole entry): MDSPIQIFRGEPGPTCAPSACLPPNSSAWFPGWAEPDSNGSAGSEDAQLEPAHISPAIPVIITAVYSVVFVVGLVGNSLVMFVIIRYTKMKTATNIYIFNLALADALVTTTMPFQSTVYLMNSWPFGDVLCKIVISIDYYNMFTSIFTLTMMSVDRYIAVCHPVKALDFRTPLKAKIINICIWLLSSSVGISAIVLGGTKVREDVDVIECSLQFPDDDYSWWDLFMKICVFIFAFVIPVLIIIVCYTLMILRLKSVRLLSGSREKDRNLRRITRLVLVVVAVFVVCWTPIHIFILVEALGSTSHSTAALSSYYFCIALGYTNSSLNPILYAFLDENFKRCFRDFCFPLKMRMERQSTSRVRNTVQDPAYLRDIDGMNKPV
T1 sequence (P41143 whole entry): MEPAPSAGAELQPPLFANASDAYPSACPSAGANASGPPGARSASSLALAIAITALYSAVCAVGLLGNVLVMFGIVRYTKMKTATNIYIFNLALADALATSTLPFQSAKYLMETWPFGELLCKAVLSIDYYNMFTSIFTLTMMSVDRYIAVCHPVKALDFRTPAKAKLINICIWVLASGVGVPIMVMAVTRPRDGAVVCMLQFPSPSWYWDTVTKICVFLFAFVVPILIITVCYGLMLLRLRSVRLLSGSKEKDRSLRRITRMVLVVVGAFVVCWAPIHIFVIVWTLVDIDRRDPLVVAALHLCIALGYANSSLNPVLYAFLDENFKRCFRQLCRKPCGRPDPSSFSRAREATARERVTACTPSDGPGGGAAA
Chain of Nociceptin receptor (Homo sapiens) (P41146 whole entry): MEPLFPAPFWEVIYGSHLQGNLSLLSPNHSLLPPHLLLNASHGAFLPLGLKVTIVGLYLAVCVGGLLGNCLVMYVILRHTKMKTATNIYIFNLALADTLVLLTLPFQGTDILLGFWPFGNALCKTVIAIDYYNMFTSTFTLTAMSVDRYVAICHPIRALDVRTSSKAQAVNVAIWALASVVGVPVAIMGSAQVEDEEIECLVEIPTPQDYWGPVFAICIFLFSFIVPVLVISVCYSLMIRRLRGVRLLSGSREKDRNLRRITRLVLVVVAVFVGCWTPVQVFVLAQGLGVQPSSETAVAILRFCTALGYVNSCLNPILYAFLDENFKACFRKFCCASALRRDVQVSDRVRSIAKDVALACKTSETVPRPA

For `C=CCN1C[C@@H]2[C@H](c3ccccc3)CC[C@H]1CN2Cc1ccc(C(=O)N(CC)CC)cc1`, the inhibition [1] was 6%, the inhibition [2] was 56% and the inhibition [3] was 73%. The inhibition [4] was 7%, the Ki [5] was 7300 nM and the Ki [6] was 1700 nM.

In the case of `CCCN1C[C@@H]2[C@@H](c3ccccc3)CC[C@H]1CN2Cc1ccc(C(=O)N(CC)CC)cc1`, the inhibition [1] is reported as 4%, the inhibition [2] is reported as 44% and the inhibition [3] is reported as 49%. It also gave an inhibition [4] of 3%.

In the case of `C=CCN1C[C@H]2C(c3ccccc3)=CC[C@@H]1CN2Cc1ccc(C(=O)N(CC)CC)cc1`, the inhibition [1] is reported as 87%, the inhibition [2] is reported as 91% and the inhibition [3] is reported as 31%. It also gave an inhibition [4] of under 10%, a Ki [7] of 740 nM and a Ki [5] of 250 nM.

`CCCN1C[C@@H]2C(c3ccccc3)=CC[C@H]1CN2Cc1ccc(C(=O)N(CC)CC)cc1` was tested, and the inhibition [1] was 20%, the inhibition [2] was 55% and the inhibition [3] was 22%. For the same compound, the inhibition [4] was 45%.

Work on `CCCN1C[C@@H]2[C@H](c3ccccc3)CC[C@H]1CN2Cc1ccc(C(=O)N(CC)CC)cc1` yielded an inhibition [1] of 4%, an inhibition [2] of 61% and an inhibition [3] of 63%. It also gave an inhibition [4] of 1%, a Ki [5] of 5700 nM and a Ki [6] of 2400 nM.

For `C=CCN1C[C@@H]2[C@@H](c3ccccc3)CC[C@H]1CN2Cc1ccc(C(=O)N(CC)CC)cc1`, the inhibition [1] was 34%, the inhibition [2] was 58% and the inhibition [3] was 76%. It also gave an inhibition [4] of 14%, a Ki [5] of 6320 nM and a Ki [6] of 1100 nM.

Compound `C=CCN1C[C@@H]2C(c3ccccc3)=CC[C@H]1CN2Cc1ccc(C(=O)N(CC)CC)cc1` has an inhibition [1] of 14%, an inhibition [2] of 56% and an inhibition [3] of 76%. The inhibition [4] was 9%, the Ki [5] was 6800 nM and the Ki [6] was 890 nM.
